Reference: ChEMBL document CHEMBL1125363, “Novel piperidine sigma receptor ligands as potential antipsychotic drugs” (J Med Chem, 1992)

Assays:
[1] = biological target: Serotonin 2 (5-HT2) receptor (Mus musculus, UniProt Q02152+P34968+P35363); test: In vitro binding affinity for serotonin 5-hydroxytryptamine (5-HT) 2 receptors; assay type: protein assay
D(2) dopamine receptor = D(2) dopamine receptor (Mus musculus, UniProt P61168); test: In vitro binding affinity towards dopamine receptor D2
[2] = biological target: Sigma non-opioid intracellular receptor 1 (Mus musculus, UniProt O55242); test: In vitro binding affinity for the mouse sigma opioid receptor
Mus musculus = organism: Mus musculus; test: Oral potency tested by using anti-mescaline test; assay type: functional
Outline: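 Mice; mescaline was given to evoke hallucinogen-type behaviour, and the test compound was dosed orally to antagonise it. Potency is the ED50 in mg/kg po. Some ED50s are the average of three measurements.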

Sequence of Sigma non-opioid intracellular receptor 1 (O55242 whole entry): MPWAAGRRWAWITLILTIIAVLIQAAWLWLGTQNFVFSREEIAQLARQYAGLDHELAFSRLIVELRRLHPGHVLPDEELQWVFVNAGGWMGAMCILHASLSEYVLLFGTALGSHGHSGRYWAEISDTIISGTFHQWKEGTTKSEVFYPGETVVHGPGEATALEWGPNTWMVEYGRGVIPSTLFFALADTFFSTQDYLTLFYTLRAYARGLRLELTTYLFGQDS
Sequence of D(2) dopamine receptor (P61168 whole entry): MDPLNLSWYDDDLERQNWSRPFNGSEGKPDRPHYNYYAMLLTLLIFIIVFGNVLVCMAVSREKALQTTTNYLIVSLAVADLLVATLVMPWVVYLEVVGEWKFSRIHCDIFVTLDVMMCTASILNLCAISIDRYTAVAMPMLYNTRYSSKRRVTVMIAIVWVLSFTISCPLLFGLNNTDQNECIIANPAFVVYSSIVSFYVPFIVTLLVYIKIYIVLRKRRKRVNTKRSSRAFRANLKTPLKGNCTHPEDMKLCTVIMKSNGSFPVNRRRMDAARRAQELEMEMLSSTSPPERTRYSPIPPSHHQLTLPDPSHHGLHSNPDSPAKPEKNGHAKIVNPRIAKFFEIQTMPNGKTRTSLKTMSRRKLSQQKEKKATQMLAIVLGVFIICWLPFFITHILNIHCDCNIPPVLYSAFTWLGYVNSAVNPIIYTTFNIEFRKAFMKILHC

Ki [1] [nM]	IC50 (D(2) dopamine receptor) [nM]	Ki [2] [nM]	Compound	ED50 (Mus musculus) [mg/kg]
112	2350	34	c1cc2cc(OCC3CCN(CC4CC4)CC3)ccc2[nH]1	< 30
87	1650	8	Cl.Clc1ccc(OCC2CCN(CC3CC3)CC2)cc1Cl	3.3
> 10000	> 10000	33	CCNc1ccc(OCC2CCN(CC3CC3)CC2)cc1.Cl.O	> 30
> 1000	1570	8	Br.CC(C)(C)c1ccc(C(=O)CC2CCN(CC3CC3)CC2)cc1.O	> 30
> 100	> 10000	35	O.OCc1ccc(OCC2CCN(CC3CC3)CC2)cc1	> 30
32	111	4	Cl.Clc1ccc(OCC2CCN(CC3CC3)CC2)c(Cl)c1	2.9
41	2840	2	Cl.Fc1ccc(OCC2CCN(CC3CC3)CC2)cc1F	4.5
38	1070	8	Fc1ccc(CN2CCC(COc3ccc(F)cc3)CC2)cc1	5.9
	7220	218	COc1ccc(-c2ccc(OCC3CCN(CC4CC4)CC3)cc2)cc1	
272	4390	5	Cl.O=[N+]([O-])c1ccc(OCC2CCN(Cc3ccccc3)CC2)cc1	14
> 1000	539	9	CC(=O)c1ccc(OCC2CCN(CC3CC3)CC2)cc1	> 30
55	> 10000	3	COc1ccc(OCC2CCN(Cc3ccccc3)CC2)cc1	> 30
127	3350	3	Cl.Fc1ccc(COCC2CCN(CC3CCCCC3)CC2)cc1	> 10
> 100	> 10000	18	COc1ccc(OCC2CCN(CC3CC3)CC2)cc1.Cl.O	> 30
24	945	5	CC1CC1CN1CCC(COc2ccc(F)cc2)CC1.O=C(O)/C=C\C(=O)O (stereo unspecified)	> 10
8706	> 10000	50	COc1cc(OCC2CCN(CC3CC3)CC2)cc(OC)c1OC.Cl	> 30
745	> 10000	28	O=S(=O)(CC1CCN(CCC2CC2)CC1)c1ccc(F)cc1	6.4
396	> 10000	83	Fc1ccc(-c2ccc(OCC3CCN(CC4CC4)CC3)cc2)cc1	< 30
53	3170	7	c1ccc(OCC2CCN(CC3CC3)CC2)cc1	30
	> 10000	175	c1cc(OCC2CCN(CC3CC3)CC2)ccn1	
350	1930	2	FC(F)(F)c1ccc(OCC2CCN(Cc3ccccc3)CC2)cc1	6
	> 10000	146	Nc1ccc(C(=O)CC2CCN(CC3CC3)CC2)cc1.O	10
	4440	347	c1cnc(OCC2CCN(CC3CC3)CC2)nc1	
		> 10000	CN(C)S(=O)(=O)c1ccc(OCC2CCN(CC3CC3)CC2)cc1	
	> 10000	310	[O-][S+](CC1CCN(CCC2CC2)CC1)c1ccc(F)cc1 (stereo unspecified)	
	> 10000	155	OC(CC1CCN(CCC2CC2)CC1)c1ccc(F)cc1 (stereo unspecified)	
	> 10000	98	CC(O)c1ccc(OCC2CCN(CC3CC3)CC2)cc1 (stereo unspecified)	

The next lines start with the molecule.

Compound	Ki [1] [nM]	IC50 (D(2) dopamine receptor) [nM]	Ki [2] [nM]	ED50 (Mus musculus) [mg/kg]
O=C(CC1CCN(CCc2ccccc2)CC1)c1ccc(F)cc1	8	42	8	4.1
O.c1ccc(CN2CCC(COc3ccc4ccccc4c3)CC2)cc1	173	1020	6	> 30
CSc1ccc(C(=O)CC2CCN(Cc3ccccc3)CC2)cc1	208	715	8	> 30
OC(Cc1ccc(F)cc1)C1CCN(CCCCc2ccccc2)CC1 (stereo unspecified)	65	900	11	18
COC(=O)c1ccc(CN2CCC(COCc3ccc(F)cc3)CC2)cc1.Cl	313	1980	7	> 10
O.OC(CC1CCN(CCc2ccccc2)CC1)c1ccc(F)cc1 (stereo unspecified)	101	806	7	< 10
COc1ccc(COCC2CCN(Cc3ccccc3)CC2)cc1.O=C(O)/C=C\C(=O)O	287	26000	3.5	> 30
O.OC(Cc1ccc(F)cc1)C1CCN(CCCc2ccccc2)CC1 (stereo unspecified)	41	1700	7	
CS(=O)(=O)c1ccc(C(=O)CC2CCN(Cc3ccccc3)CC2)cc1	116	> 10000	18	> 30
C[S+]([O-])c1ccc(C(=O)CC2CCN(Cc3ccccc3)CC2)cc1.O (stereo unspecified)	204	> 10000	53	> 30
Fc1ccc(COCC2CCN(CCCc3ccccc3)CC2)cc1		> 10000	304	
Cl.Fc1ccc(COCC2CCN(Cc3cccc4ccccc34)CC2)cc1	25	219	22	12
CC1(CN2CCC(COc3ccc(F)cc3)CC2)CC1(Cl)Cl.O=C(O)/C=C/C(=O)O (stereo unspecified)	15	179	2	< 10
O.O=C(CC1CCN(Cc2ccccc2)CC1)c1ccc(O)cc1	> 1000	1340	18	> 30
O.O=C(CC1CCN(Cc2ccccc2)CC1)c1ccc(CO)cc1	438	> 10000	31	> 30
O=C(CCCN1CCC(C(=O)Cc2ccc(F)cc2)CC1)c1ccc(F)cc1	17		40	1.9
COc1ccc(C(=O)CC2CCN(Cc3ccccc3)CC2)cc1	313	6070	4	> 30
O.OC(CC1CCN(Cc2ccccc2)CC1)c1ccc2ccccc2c1 (stereo unspecified)	> 100	3330	31	> 10
COc1ccc(CN2CCC(COc3ccc(F)cc3)CC2)cc1.O.O=C(O)/C=C\C(=O)O		1340	30	6.5
O.O=C(Cc1ccc(F)cc1)C1CCN(Cc2ccccc2)CC1.O=C(O)/C=C\C(=O)O	290	4560	3	18
O=C(CC1CCCN(Cc2ccccc2)C1)c1ccc(F)cc1 (stereo unspecified)		34	14	1.1
O=C(CC1CCCCN1Cc1ccccc1)c1ccc(F)cc1.O=C(O)/C=C\C(=O)O (stereo unspecified)		3340	37	4.3
O=C(CC1CCCN(CC2CC2)C1)c1ccc(F)cc1 (stereo unspecified)		185	17	1.3
